Reference: publication PMC3052282 (Journal of biomolecular screening, 2010)
“Also recorded” adds a separate entry of the source.

Legend:
DnaK-DnaJ [1] = biological target: T1, DnaK-DnaJ (Escherichia coli, UniProt P0A6Y8); assay: High throughput ATPase assay of DnaK-DnaJ; assay type: biochemical; conditions: for inhibition of DnaK-DnaJ ATPase activity upon re-testing: repurchased (fresh) samples
DnaK-DnaJ [2] = biological target: T1, DnaK-DnaJ; assay: DnaJ-mediated stimulation of ATP turnover by DnaK; assay type: biochemical; conditions: DnaK 0.6 μM
Outline: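 E. coli DnaK (purified) at 0.6 µM with DnaJ titrated, in 100 mM Tris-HCl, 20 mM KCl, 6 mM MgCl2, 0.01% Triton X-100, pH 7.4. Reaction started with 7 mM ATP stock and run 3 h at 37 °C. Quinaldine red–molybdate reagent added for 2 min, quenched with sodium citrate, then 15 min at 37 °C. Absorbance read at 530 nm; triplicates.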

[3] = biological target: DnaK binding to luciferase (Escherichia coli, UniProt P0A6Y8); assay: ELISA of DnaK binding to the model substrate firefly luciferase; conditions: 0.05 μM DnaK + 1 mM ATP
Sequence of DnaK binding to luciferase (P0A6Y8 whole entry): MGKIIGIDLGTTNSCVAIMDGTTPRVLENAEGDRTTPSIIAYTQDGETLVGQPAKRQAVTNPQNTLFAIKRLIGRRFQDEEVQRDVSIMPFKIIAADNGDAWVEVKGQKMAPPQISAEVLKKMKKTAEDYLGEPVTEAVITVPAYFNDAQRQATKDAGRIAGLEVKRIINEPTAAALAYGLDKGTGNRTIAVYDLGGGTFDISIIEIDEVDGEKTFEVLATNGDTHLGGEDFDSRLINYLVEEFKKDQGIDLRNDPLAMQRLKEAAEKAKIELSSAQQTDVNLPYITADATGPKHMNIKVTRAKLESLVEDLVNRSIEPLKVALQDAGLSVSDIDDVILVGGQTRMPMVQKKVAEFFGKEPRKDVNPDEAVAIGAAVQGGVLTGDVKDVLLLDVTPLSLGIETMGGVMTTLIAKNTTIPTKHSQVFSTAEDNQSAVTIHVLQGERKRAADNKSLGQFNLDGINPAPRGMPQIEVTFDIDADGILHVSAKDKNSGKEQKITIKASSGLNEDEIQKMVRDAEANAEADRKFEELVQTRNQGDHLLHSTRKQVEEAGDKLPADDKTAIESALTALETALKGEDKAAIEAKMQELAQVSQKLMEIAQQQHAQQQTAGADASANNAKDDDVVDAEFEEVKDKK

DnaK = DnaK (Escherichia coli, UniProt P0A6Y8); assay: Intrinsic ATPase activity of DnaK; assay type: biochemical; conditions: without DnaJ stimulation
Sequence of DnaK (P0A6Y8 whole entry): as above

[4] = biological target: firefly luciferase [luciferase: P08659]; assay: ELISA
Sequence of firefly luciferase [luciferase: P08659] (P08659 whole entry): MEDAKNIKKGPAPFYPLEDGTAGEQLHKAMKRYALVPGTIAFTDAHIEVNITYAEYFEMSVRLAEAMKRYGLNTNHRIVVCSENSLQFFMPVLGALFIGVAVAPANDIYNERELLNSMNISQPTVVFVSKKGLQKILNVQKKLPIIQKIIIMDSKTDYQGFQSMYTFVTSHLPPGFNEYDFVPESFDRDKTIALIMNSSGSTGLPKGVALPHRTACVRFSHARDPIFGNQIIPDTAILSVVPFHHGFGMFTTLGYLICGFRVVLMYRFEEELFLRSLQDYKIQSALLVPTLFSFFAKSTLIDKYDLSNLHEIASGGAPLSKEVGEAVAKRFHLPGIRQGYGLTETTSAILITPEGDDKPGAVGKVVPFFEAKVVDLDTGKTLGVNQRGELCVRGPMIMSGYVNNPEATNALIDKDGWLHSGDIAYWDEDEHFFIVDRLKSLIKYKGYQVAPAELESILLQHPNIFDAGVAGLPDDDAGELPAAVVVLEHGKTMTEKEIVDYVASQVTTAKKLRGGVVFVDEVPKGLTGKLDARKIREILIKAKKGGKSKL

T1 sequence (P0A6Y8 whole entry): as the sequence (P0A6Y8 whole entry) above
Sequence of Escherichia coli heat shock protein 70 (Hsp70/DnaK) (P0A6Y8 whole entry): as above

Molecule | inhibition of DnaK-DnaJ ATPase activity upon re-testing (DnaK-DnaJ [1]) | IC50 (DnaK-DnaJ [1]) | further results
O=C(O)c1cccc2c1NC(c1ccc([N+](=O)[O-])cc1)C1CC=CC21 (stereo not drawn) [1a, 4-(4-nitrophenyl)-3a,4,5,9b-tetrahydro-3H-cyclopenta[c]quinoline-6-carboxylic acid] | none of these compounds were inhibitors |  | 
O=C(O)c1ccc2c(c1)C1C=CCC1C(c1ccc(Cl)cc1)N2 (stereo not drawn) [1b, 4-(4-chlorophenyl)-3a,4,5,9b-tetrahydro-3H-cyclopenta[c]quinoline-8-carboxylic acid] | none of these compounds were inhibitors |  | 
O=C(O)c1ccc2c(c1)C1C=CCC1C(c1cccc(C(F)(F)F)c1)N2 (stereo not drawn) [1c, 4-(3-(trifluoromethyl)phenyl)-3a,4,5,9b-tetrahydro-3H-cyclopenta[c]quinoline-8-carboxylic acid] | none of these compounds were inhibitors |  | 
CCc1ccc(C2Nc3ccc(C(=O)O)cc3C3C=CCC32)cc1 (stereo not drawn) [1d, 4-(4-ethylphenyl)-3a,4,5,9b-tetrahydro-3H-cyclopenta[c]quinoline-8-carboxylic acid] | none of these compounds were inhibitors |  | 
CCOC(=O)c1c(N)n(-c2ccccc2)c2nc3ccccc3nc12 [2a, ethyl 2-amino-1-phenyl-1H-pyrrolo[2,3-b]quinoxaline-3-carboxylate] |  | > 500 µM | 
CCCCCCn1c(N)c(C(=O)OCC)c2nc3ccccc3nc21 [2b, ethyl 2-amino-1-hexyl-1H-pyrrolo[2,3-b]quinoxaline-3-carboxylate] |  | > 500 µM | 
Cc1cc(C(F)(F)F)c(C#N)c(SCC(=O)c2ccccc2)n1 [3a, 6-methyl-2-((2-oxo-2-phenylethyl)thio)-4-(trifluoromethyl)nicotinonitrile] |  | > 500 µM | 
CCOC(=O)c1c(N)sc2c1CCN(C(C)=O)C2 [3b, ethyl 6-acetyl-2-amino-4,5,6,7-tetrahydrothieno[2,3-c]pyridine-3-carboxylate] |  | > 500 µM | 
COc1cc(C(=O)NS(=O)(=O)c2ccccc2C)ccc1Cc1cn(C)c2ccc(NC(=O)OC3CCCC3)cc12 [3c, cyclopentyl (3-(2-methoxy-4-((o-tolylsulfonyl)carbamoyl)benzyl)-1-methyl-1H-indol-5-yl) carbamate] |  | 37 ± 1 µM | K0.5 of DnaJ (DnaK-DnaJ [2]; in presence of 25 μM compound): 0.18 ± 0.01 µM; K0.5 of DnaJ (DnaK-DnaJ [2]; in presence of 50 μM compound): 0.96 ± 0.16 µM; K0.5 of DnaJ (DnaK-DnaJ [2]; in presence of 100 μM compound): greater than 2 μM; effect on apparent affinity of DnaK for luciferase [3]: significantly improved the apparent affinity; also recorded: significantly enhanced this interaction; effect on the intrinsic ATPase activity of DnaK (DnaK): little effect on the intrinsic ATPase activity
Escherichia coli heat shock protein 70 (Hsp70/DnaK) (from UniProt P0A6Y8 1-638) (natural protein) |  |  | Kd [4]: 0.26 µM
